Results from ChEMBL document CHEMBL3526029, “Disposition and metabolism of GSK2251052 in humans: a novel boron-containing antibiotic” (Drug Metab Dispos, 2013).
Values belong to the compound of their own block, whether it stands above or below them.

What was measured:
[1] = Drug metabolism in human liver cytosol assessed as ADH-mediated (S)-3-(3-(aminomethyl)-1-hydroxy-1,3-dihydrobenzo[c][1,2]oxaborol-7-yloxy)propanoicacid formation at 50 to 500 uM by spectrophotometry in presence of NAD+; type: ADME; conditions: TDE = time-dependent effect
[2] = Clearance in healthy human plasma at 1500 mg, iv infusion for 1 hr as single dose; type: ADME, organism-based
In short: (§1)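 Six fasted healthy men received 1500 mg [14C]GSK2251052 as a 1-h constant-rate i.v. infusion. K2EDTA plasma was sampled from predose to 72 h, with profiling samples added at 96, 144 and 336 h. Parent and M3 were measured by validated LC/MS/MS after methanol/formic acid precipitation with stable-label internal standards (range 5–10,000 ng/ml). Noncompartmental analysis used actual times, linear-up/log-down trapezoids and CL = dose/AUC(0-∞).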

[3] = AUC (0 to t) in healthy human plasma at 1500 mg, iv infusion for 1 hr as single dose; type: ADME, organism-based; in short: as §1
[4] = Cmax in cynomolgus monkey at 35 mg/kg, iv administered as single infusion for 1 hr followed single oral dose of 35 mg/kg 4-MP; type: ADME, organism-based, Macaca fascicularis; conditions: in vivo
In short: (§2)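 Male cynomolgus monkeys given a 1-h i.v. infusion at 35 mg/kg (7 mg/ml in saline, pH 5, 5 ml/kg/h). Where 4-MP was used, it was given by oral gavage 1 h before infusion (8.75 mg/ml in water, 4 ml/kg). K2EDTA plasma was sampled from 0.5 to 120 h after infusion start. Parent and M3 were measured by LC/MS/MS after protein precipitation (range 100–200,000 ng/ml). Noncompartmental analysis used nominal times.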

Liver cytosol = experiment: Drug metabolism in human liver cytosol assessed as (S)-3-(3-(aminomethyl)-1-hydroxy-1,3-dihydrobenzo[c][1,2]oxaborol-7-yloxy)propanoicacid formation at 50 to 500 uM after 3 hrs by spectrophotometry in presence of NAD+ and ADH inhibitor 4-MP; type: ADME
[5] = Cmax in healthy human plasma at 1500 mg, iv infusion for 1 hr as single dose; type: ADME, organism-based; parameters: dose 1500 mg, route intravenous; in short: as §1
[6] = Half life in healthy human plasma at 1500 mg, iv infusion for 1 hr as single dose; type: ADME, organism-based
In short: (§3)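 Healthy men got a single 1500 mg [14C] dose by 1 h i.v. infusion. K2EDTA blood was sampled up to 336 h. Radioactivity in blood and plasma was measured by LSC, with AMS for plasma below LLQ. Parent and M3 were measured by LC/MS/MS (5–10,000 ng/ml range). Noncompartmental analysis used actual times, with t1/2 = ln2/λz and Tmax observed directly, timed from infusion start.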

[7] = Tmax in healthy human plasma at 1500 mg, iv infusion for 1 hr as single dose; type: ADME, organism-based; in short: as §3
[8] = AUC (0 to infinity) in healthy human plasma at 1500 mg, iv infusion for 1 hr as single dose; type: ADME, organism-based; parameters: dose 1500 mg, route intravenous, time infinity; in short: as §1
[9] = Mean residence time in cynomolgus monkey at 35 mg/kg, iv administered as single infusion for 1 hr; type: ADME, organism-based, Macaca fascicularis; parameters: dose 35 mg/kg, route intravenous; conditions: in vivo
In short: (§4)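 Male cynomolgus monkeys received 35 mg/kg as a 1 h i.v. infusion (7 mg/ml in saline, pH 5; 5 ml/kg/h), either alone or 1 h after oral gavage of 4-MP (8.75 mg/ml in water, 4 ml/kg). Plasma was sampled from 0.5 to 120 h, and parent and M3 were measured by LC/MS/MS. Noncompartmental analysis used nominal times, with t1/2 = ln2/λz.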

[10] = AUC (0 to infinity) in cynomolgus monkey at 35 mg/kg, iv administered as single infusion for 1 hr; type: ADME, organism-based, Macaca fascicularis; parameters: time infinity, dose 35 mg/kg, route intravenous; conditions: plasma; in short: as §2
[11] = Clearance in cynomolgus monkey at 35 mg/kg, iv administered as single infusion for 1 hr; type: ADME, organism-based, Macaca fascicularis; parameters: dose 35 mg/kg, route intravenous; conditions: in vivo; in short: as §2
[12] = Half life in cynomolgus monkey at 35 mg/kg, iv administered as single infusion for 1 hr followed single oral dose of 35 mg/kg 4-MP; type: ADME, organism-based, Macaca fascicularis; conditions: in vivo; in short: as §4
[13] = AUC (0 to infinity) in cynomolgus monkey at 35 mg/kg, iv administered as single infusion for 1 hr followed single oral dose of 35 mg/kg 4-MP; type: ADME, organism-based, Macaca fascicularis; conditions: plasma; in short: as §2
[14] = Volume of distribution at steady state in healthy human plasma at 1500 mg, iv infusion for 1 hr as single dose; type: ADME, organism-based; conditions: read-out: Vdss
In short: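 Healthy males got 1500 mg by 1-h IV infusion. Plasma (K2EDTA) was sampled to 72 h, plus 96, 144 and 336 h. Parent was measured by a validated LC/MS/MS method after methanol/formic acid precipitation with a stable-isotope internal standard (range 5–10,000 ng/ml). Vss = CL × MRT from noncompartmental analysis.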

[15] = Tmax in cynomolgus monkey at 35 mg/kg, iv administered as single infusion for 1 hr; type: ADME, organism-based, Macaca fascicularis; parameters: dose 35 mg/kg, route intravenous; conditions: in vivo; in short: as §4
[16] = Clearance in cynomolgus monkey at 35 mg/kg, iv administered as single infusion for 1 hr followed single oral dose of 35 mg/kg 4-MP; type: ADME, organism-based, Macaca fascicularis; conditions: in vivo; in short: as §2
[17] = Mean residence time in cynomolgus monkey at 35 mg/kg, iv administered as single infusion for 1 hr followed single oral dose of 35 mg/kg 4-MP; type: ADME, organism-based, Macaca fascicularis; conditions: in vivo; in short: as §4
[18] = Drug metabolism assessed as purified ADH (unknown origin)-mediated (S)-3-(3-(aminomethyl)-1-hydroxy-1,3-dihydrobenzo[c][1,2]oxaborol-7-yloxy)propanoicacid formation at 50 to 500 uM by spectrophotometry in presence of NAD+; type: ADME; conditions: human, TDE = time-dependent effect
[19] = Tmax in cynomolgus monkey at 35 mg/kg, iv administered as single infusion for 1 hr followed single oral dose of 35 mg/kg 4-MP; type: ADME, organism-based, Macaca fascicularis; conditions: in vivo; in short: as §4
[20] = Half life in cynomolgus monkey at 35 mg/kg, iv administered as single infusion for 1 hr; type: ADME, organism-based, Macaca fascicularis; parameters: dose 35 mg/kg, route intravenous; conditions: in vivo; in short: as §4
[21] = Volume of distribution at steady state in cynomolgus monkey at 35 mg/kg, iv administered as single infusion for 1 hr; type: ADME, organism-based, Macaca fascicularis; parameters: dose 35 mg/kg, route intravenous; conditions: in vivo, read-out: Vdss
In short: (§5)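 Cynomolgus monkeys got a 1-h IV infusion at 35 mg/kg (7 mg/ml in saline, pH 5), either alone or 1 h after oral gavage of 4-methylpyrazole (8.75 mg/ml in water, 4 ml/kg). Plasma (K2EDTA) was sampled to 120 h and assayed by protein precipitation and LC/MS/MS (range 100–200,000 ng/ml). Vss (CL × MRT) was derived by noncompartmental analysis on nominal times; values are for males.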

[22] = Volume of distribution at steady state in cynomolgus monkey at 35 mg/kg, iv administered as single infusion for 1 hr followed single oral dose of 35 mg/kg 4-MP; type: ADME, organism-based, Macaca fascicularis; conditions: in vivo, read-out: Vdss; in short: as §5
[23] = Cmax in cynomolgus monkey at 35 mg/kg, iv administered as single infusion for 1 hr; type: ADME, organism-based, Macaca fascicularis; parameters: dose 35 mg/kg, route intravenous; conditions: in vivo; in short: as §2
[24] = Drug recovery in healthy human feces treated with [14C]GSK2251052 at 1500 mg, iv infusion for 1 hr as single dose after 120 hrs by HPLC method; type: ADME, organism-based; conditions: in vivo
In short: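 Feces pooled over 0–120 h per subject by sample weight. About 1 g homogenate extracted twice with 4 volumes of acetonitrile:methanol:water:formic acid (50:25:25:1) under 20 min sonication. Extracts dried and reconstituted in water:methanol 90:10. Profiled by HPLC (Atlantis T3, ammonium acetate pH 4.5/methanol, 30°C) with fraction radiocounting and Orbitrap MS. Results given as % of dose, corrected for extraction recovery.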

[25] = Drug recovery in healthy human urine treated with [14C]GSK2251052 at 1500 mg, iv infusion for 1 hr as single dose after 120 to 336 hrs by HPLC method; type: ADME, organism-based; conditions: in vivo, BLD = below limit of detection
In short: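 Urine pooled by weight per subject over 0–120 h; 120–336 h pools from all subjects combined into one composite. Centrifuged at ~21,000g, then supernatant profiled by HPLC (Atlantis T3, ammonium acetate pH 4.5/methanol, 30°C) with radiochemical detection plus MS identification. Results are % of dose, corrected for centrifugation recovery measured by triplicate LSC.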

[26] = Drug recovery in healthy human feces treated with [14C]GSK2251052 at 1500 mg, iv infusion for 1 hr as single dose after 0 to 120 hrs by HPLC method; conditions: in vivo

Drug metabolism [1]: tde
clearance [2]: 345 mL/min
AUC(0-t) at 1 h [3]: 72300 ng·h/mL
Cmax [4]: 68600 ng/mL
Drug metabolism (Liver cytosol): metabolite_not_detected
Cmax [5]: 24600 ng/mL
half-life [6]: 11.6 h
Tmax [7]: 0.917 h
AUC(0-inf) [8]: 72500 ng·h/mL
MRT [9]: 4.9 h
AUC(0-inf) [10]: 60700 ng·h/mL
clearance [11]: 10 mL/min/kg
half-life [12]: 9.2 h
AUC(0-inf) [13]: 161000 ng·h/mL
Vd [14]: 197 L
Tmax [15]: 0.92 h
clearance [16]: 3.67 mL/min/kg
MRT [17]: 11 h
Drug metabolism [18]: tde
Tmax [19]: 0.92 h
half-life [20]: 5.4 h
Vd [21]: 3.04 L/kg
Vd [22]: 2.53 L/kg
Cmax [23]: 46000 ng/mL
SMILES: Cl.NC[C@H]1OB(O)c2c(OCCCO)cccc21

Drug recovery [24]: 1.4%
Drug recovery [25]: BLD
Drug recovery [26]: 1.4%
SMILES: NCC(O)c1cccc(OCCC(=O)O)c1O (stereo not drawn)

Drug recovery [25]: BLD
SMILES: NCC(O)c1cccc(OCCCO)c1O (stereo not drawn)
